Runt-CBFb FRET – blocks binding of human RUNX1 Runt domain to CBFb | 220,000 tested, 0.46% active | Q01196+Q13951 | Cerulean-Runt/Venus-CBFb FRET ratio 530/480, 1 h | inhibition, % at 20 µM;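 active means inhibition over about 50% at 20 µM in the single-dose screen, limit read from the data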;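 further: 0% = DMSO wells and 100% = excess unlabeled CBFb competitor control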
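Assay system: Cerulean-tagged RUNX1 Runt domain (FRET donor) fusion protein / Amount: 100 nM each of Venus-CBFb and Cerulean-Runt domain / Medium: Tris buffer pH 7.5 with salts and BSA / Also added: Venus-CBFb 100 nM / Schedule: 1 h complex formation plus 1 h compound treatment, room temperature / Signal: FRET fluorescence / Read-out: loss of energy transfer signal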
RanGTP-Imp inh – inhibitors of RanGTP-importin-beta interaction, primary screen, biochemical, FRET, CFP-Ran, YFP-importin-beta, homogeneous; inhibition, % (test concentration not listed); AID 2216; 300,000 tested, 1.1% active; cell-free CFP-Ran/YFP-importin-beta FRET ratio;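 active means more than half of the replicate wells show a fall in the fluorescence ratio signal beyond about 16%, limit read from the data, passing the limit was not always enough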;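 further: 0% = DMSO wells and 100% = Ran loaded with GDP instead of GTP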
MEX-5 binding – C. elegans MEX-5 TCR-2 RNA binding activity; Q9XUB2; MEX-5/FITC-TCR2 RNA binding, fluorescence polarization; hits give low values; activity score (negative = inhibition of binding), % at 10 µM; 300,000 tested, 0.38% active; AID 1832;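 active means inhibition past about -25% in most replicates, and total fluorescence under double the plate's negative control median, limit read from the data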;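 further: 0% = DMSO and -100% = 5 µM competing unlabeled TCR2 RNA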
Target sequence (Q9XUB2 whole entry, looked up): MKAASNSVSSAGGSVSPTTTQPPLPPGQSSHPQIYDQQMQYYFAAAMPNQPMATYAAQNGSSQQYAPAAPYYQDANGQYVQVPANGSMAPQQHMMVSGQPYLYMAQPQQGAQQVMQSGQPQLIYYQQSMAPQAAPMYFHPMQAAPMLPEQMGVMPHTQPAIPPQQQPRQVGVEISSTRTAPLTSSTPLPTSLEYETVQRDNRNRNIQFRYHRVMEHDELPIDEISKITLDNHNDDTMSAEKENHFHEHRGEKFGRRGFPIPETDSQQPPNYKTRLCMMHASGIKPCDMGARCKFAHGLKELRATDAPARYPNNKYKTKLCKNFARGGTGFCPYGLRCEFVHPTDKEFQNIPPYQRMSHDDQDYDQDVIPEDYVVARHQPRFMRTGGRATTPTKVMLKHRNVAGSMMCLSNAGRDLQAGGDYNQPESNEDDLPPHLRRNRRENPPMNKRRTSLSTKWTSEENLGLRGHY
KLK7 zymogen act – activators of human kallikrein-7 zymogen; purified proKLK7, EDANS-DABCYL substrate fluorescence; 100% is mature enzyme control, 0% vehicle; activation, % at 7 µM; 370,000 tested, 0.9% active; AID 652039; P49862;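 active means activation above the mean of all tested compounds plus 3 SD, computed per campaign excluding outliers beyond control limits, cut at about 13% in these data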
Runt-SMMHC FRET – Runt domain-CBFb-SMMHC interaction inhibition; Cerulean-Runt/Venus-CBFb-SMMHC FRET ratio 530/480, 1 h; inhibition, % at 20 µM; 220,000 tested, 0.74% active;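 active means mean inhibition across duplicate retests at 20 µM reaching about 50%, limit read from the data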;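 further: 0% = DMSO wells and 100% = wells with excess untagged CBFb-SMMHC; inhibitors lower the FRET ratio by blocking Runt binding to CBFb-SMMHC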
KLK7 act conf – confirmation of human kallikrein-7 zymogen activators. shares compounds with KLK7 zymogen act. purified proKLK7, EDANS-DABCYL substrate fluorescence; scaled: vehicle 0, mature enzyme 100. activation, % at 7 µM. 3,200 tested, 68% active. AID 686949;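 active means activation, as change over the incubation, above the mean of all tested compounds plus 3 SD, cut at about 13% in these data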
EDANS-DABCYL int – optically interferes with EDANS-DABCYL signal, flagging KLK7 hits; shares compounds with KLK7 zymogen act; EDANS-DABCYL substrate fluorescence interference, no enzyme, 4 h; solvent 0%, active enzyme control 100%; activation, % at 7 µM; 3,200 tested, 80% active; AID 686952;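 active means activation above the all-compound mean plus 3 SD, ignoring values outside control-based bounds, cut at about 4.8% in these data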;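 further: value is the 4 h activation minus the activation read at time zero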
* marks the source's active call; other numbers are inactive results; i = inactive; . = not tested or not shown. Compounds with a hit are over-represented: about 2.1% of the library has one in this group of screens.

SMILES	Runt-CBFb FRET	RanGTP-Imp inh	MEX-5 binding	KLK7 zymogen act	Runt-SMMHC FRET	KLK7 act conf	EDANS-DABCYL int
COc1cccc2c3cccc(OC)c3c3[nH]cnc3c12	.	.	.	0	.	.	.
CC(=O)c1sc(NC(=O)c2ccc(COc3ccccc3Cl)o2)nc1C	.	0	0	0	.	.	.
C=C(C)Cn1c2ccc(NC(=O)NCC)cc2c(=O)n1C	.	.	.	39*	.	53*	58*
C[C@]12c3[nH]c4cc(-c5ccco5)ccc4c3CCN1C(=O)[C@@H](CC(=O)NCCCn1ccnc1)C[C@@H]2C(=O)N1CCCCC1	.	.	.	105*	.	40*	61*
COc1cc2c(cc1OC)CN(C(=O)CSc1n[nH]c(N)n1)CC2	-3	-1	-5	18*	0	3	1
Cc1ccccc1NS(=O)(=O)c1ccc2c3c(cccc13)C(=O)N2C	.	7	2	3	.	.	.
O=C(CN1CCN(S(=O)(=O)c2ccc(F)cc2)CC1)Nc1ccnn1C1CCCC1	.	.	.	0	.	.	.
Cc1ccc(S(=O)(=O)NC(=O)C2(C)CCN2C(=O)C2CCCCC2)cc1 (centres undefined)	.	.	.	0	.	.	.
CCN1CCN(C(=S)Nc2ccc3nc(N4CCN(CC)CC4)cc(C)c3c2)CC1	6	1	0	8	1	.	.
COc1ccc2c(c1)CO[C@H]([C@H](O)COC(C)=O)[C@H]2/C=C/c1ccccc1	.	.	.	1	.	.	.
COC(=O)/C=C/c1c(C)nc(NCc2ccccc2)nc1Cl	.	0	-3	29*	.	50*	51*
COc1ccc(Cl)cc1C(=O)Nc1nc2ccccc2[nH]1	.	6	-3	27*	.	-3	-15
Cc1nnc2c3ccccc3ccn12	.	.	.	0	.	.	.
COCCCn1c(C(=O)Nc2ccc3c(c2)OCO3)cc2c(=O)n3cccc(C)c3nc21	.	.	.	-2	.	.	.
CCc1nnc(NC(=O)CSc2nc(C)cc(C)c2C#N)s1	21	4	1	14*	26	82*	80*
O=C1Nc2ccc(S(=O)(=O)N3CCCC3)c3cccc1c23	2	2	-3	5	7	.	.
N#Cc1ccccc1S(=O)(=O)N1CCN(Cc2cc3c(cc2Br)OCCO3)CC1	.	.	.	-1	.	.	.
CCN(CC)CCCNC(=O)c1oc(=O)c2ccccc2c1-c1ccc(C)cc1	.	.	.	0	.	.	.
O=C(NNC(=O)c1ccccc1F)c1cccc(S(=O)(=O)N2CCc3ccccc32)c1	.	.	.	0	.	.	.
CCN(CC)C(=O)CSc1nc2ccccc2c(=O)n1-c1cccc(OC)c1	2	-1	-1	0	-1	.	.
c1ccc(Cn2ccc3ccc(-c4ccc5ccn(Cc6cccc(Oc7ccccc7)c6)c5c4)cc32)cc1	.	.	.	-1	.	.	.
CCC(CC)COC(=O)C1=C(C)NC(=O)NC1c1ccc(OC)cc1 (centres undefined)	.	-2	-1	1	.	.	.
CCN(CC)c1nc2c(s1)C(=O)CC(C)(C)C2	1	1	0	-1	-3	.	.
CCOC(=O)NC(=O)CSc1nc(C)cc(C)c1C#N	3	-3	2	99*	6	91*	99*
COc1ccc(S[C@]2(C(=O)N3CCCC3)CC(=O)N(C(=O)/C=C/c3ccccc3)[C@@H]2c2ccc(OC)cc2)cc1	.	.	.	0	.	.	.
SMILES	Runt-CBFb FRET	RanGTP-Imp inh	MEX-5 binding	KLK7 zymogen act	Runt-SMMHC FRET	KLK7 act conf	EDANS-DABCYL int
CCCCCCn1c(=O)[nH]c2nc3cc(N)ccc3nc2c1=O	i	-400	-49*	14*	-321	19*	20*
O=C(NCCN1CCOCC1)c1cc(-c2ccccc2Cl)nc2ccccc12	.	-2	2	0	.	.	.
CCOC(=O)C1=C(CSc2nc(-c3ccncc3)ccc2C#N)OC(N)=C(C#N)C1c1cccnc1 (centres undefined)	15	-11	-8	51*	-4	66*	72*
Cc1ccc2nc(-c3ccc(NC(=O)CSc4nnc(-c5cc(C)[nH]n5)n4N)cc3)sc2c1	.	.	.	33*	.	-3	-39
CC(C)(C)OC(=O)C(Oc1ccccc1[N+](=O)[O-])C(=O)OC(C)(C)C	.	.	.	325*	.	217*	205*
CCOC(=O)C1=C(CSc2nc(-c3ccncc3)ccc2C#N)OC(N)=C(C#N)C1c1ccc(OC)cc1 (centres undefined)	21	-116	4	26*	-12	67*	66*
CCCCCC(=O)N1C[C@H](n2cc(COC(=O)c3ccccc3)nn2)[C@@H](O)C[C@@H]1c1ccc(Cl)cc1	.	.	.	0	.	.	.
CCOC(=O)c1[nH]c2cc3c(cc2c1NC(=O)CN1CCN(CCO)CC1)OCO3	-1	-1	0	49*	0	26*	29*
CCN1CCSc2ccc(C(=O)NCc3cccc(F)c3)cc21	.	-1	2	16*	.	-56	-36
O=C(CCNC(=O)Cn1ccc2ccccc2c1=O)NCc1ccccn1	0	0	2	0	-2	.	.
O=c1oc2cc(O)ccc2c2c1CCCC2	48	10	0	58*	108*	60*	70*

Screens (PubChem)
